Experiment [1] has as its system U-937. In words: Antiproliferative activity against human U937 cells assessed as growth inhibition after 48 hrs by MTS-PMS assay. Format: functional, cell-based. A digest of the protocol: (§1)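 Cells at 2.5-5.0 × 10^4 per 200 µL were exposed to compounds (0-50 µM) for 48 h at 37 °C, 5% CO₂. MTS (2.0 mg/ml) and PMS (0.92 mg/ml), mixed 10:1, were added for 3 h at 37 °C, and A490 was read. Background was subtracted, viability was taken as a % of untreated, and IC50 was found by graphic extrapolation.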
For orientation: Tetrazolium dyes change colour on reduction, which living cells bring about.

A short description of experiment [2]: Antiproliferative activity against mouse NIH/3T3 cells assessed as growth inhibition after 48 hrs by MTS-PMS assay. Format: cell-based, NIH3T3. A digest of the protocol:
as §1

For the next experiment, the system named is K562. Put plainly: Antiproliferative activity against human K562 cells assessed as growth inhibition after 48 hrs by MTS-PMS assay. Format: functional, cell-based. The method, boiled down:
as §1

The subject of a further experiment is THP-1. In words: Antiproliferative activity against human THP1 cells assessed as growth inhibition after 48 hrs by MTS-PMS assay. Format: functional, cell-based. The method, boiled down: as §1
Experiment [3] in a line: Antiproliferative activity against human L-132 cells assessed as growth inhibition after 48 hrs by MTS-PMS assay. Format: cell-based, L132. The method, boiled down:
as §1

Experiment [4] concerns U-937. Put plainly: Induction of apoptosis in human U937 cell assessed as pre-necrotic cells at IC50 concentration after 24 hrs using Annexin V-FITC staining by flow cytometry relative to untreated control. Format: functional.
Experiment [5] has as its system U-937. Put plainly: Induction of apoptosis in human U937 cell assessed as formation of apoptotic bodies with membrane blebbing at IC50 concentration after 24 hrs using Hoechst 33258 staining by confocal microscopic analysis. Format: functional, cell-based.
The test system of experiment [6] is U-937. Put plainly: Induction of apoptosis in human U937 cell assessed as late apoptotic cells at IC50 concentration after 24 hrs using Annexin V-FITC staining by flow cytometry relative to untreated control. Format: functional.
For experiment [7], the system named is U-937. Put plainly: Induction of apoptosis in human U937 cell assessed as early apoptotic cells at IC50 concentration after 24 hrs using Annexin V-FITC staining by flow cytometry relative to untreated control. Format: functional. In general terms: In flow cytometry, cells or beads pass a laser one at a time.
Setting [8] is: Homo sapiens, U-937, 48 h, read-out: IC50.
[9] abbreviates: Mus musculus, NIH3T3, 48 h, read-out: IC50.
Where [10] appears, read: Homo sapiens, K562, 48 h, read-out: IC50.
The mark [11] stands for this setting: Homo sapiens, THP-1, 48 h, read-out: IC50.
Setting [12] is: Homo sapiens, L132, 48 h, read-out: IC50.

The source made the active and inactive calls. The rule behind the calls is not given here.

As a reminder, the IC50 is the concentration that inhibits the measured activity by half. Regarding `C=C1CC[C@@H]2[C@](C)(CO)[C@H](O)CC[C@@]2(C)[C@@H]1C/C=C1/C(=O)OC[C@H]1OC(=O)/C=C\C(=O)O`, the IC50 with U-937 [1] (setting [8]) came out at 9.72 µM; in experiment [2] (setting [9]), 11.3 µM; in the experiment on K562 (setting [10]) it was 42 µM; in the experiment with THP-1 (setting [11]), 7.77 µM; in [3] (setting [12]), 12.8 µM.
Turning to `C=C1CC[C@@H]2[C@]3(C)COC(C)(C)O[C@@H]3CC[C@@]2(C)[C@@H]1C/C=C1/C(=O)OC[C@H]1OC(=O)c1ccccc1C(=O)O`, the IC50 with U-937 [1] (setting [8]) was 14.6 µM; in experiment [2] (setting [9]), 16 µM; in the experiment with K562 (setting [10]), 26.9 µM; in the experiment on THP-1 (setting [11]), 12.2 µM; in experiment [3] (setting [12]) it was 18.8 µM.
For `C=C1CC[C@@H]2[C@](C)(CO)[C@H](O)CC[C@@]2(C)[C@@H]1C/C=C1/C(=O)OC[C@H]1OC(=O)c1ccccc1C(=O)O`, in that order: 6.27 µM, 8.01 µM, 41.1 µM, 5.68 µM and 10.9 µM.
For `C=C1CC[C@@H]2[C@](C)(CO)[C@H](O)CC[C@@]2(C)[C@@H]1C/C=C1/C(=O)OC[C@H]1OC(=O)CCCC(=O)O`, in that order: 9.76 µM, 22.1 µM, 19.6 µM, 7.53 µM and 19.5 µM.
Consider `C=C1CC[C@@H]2[C@]3(C)COC(C)(C)O[C@@H]3CC[C@@]2(C)[C@@H]1C/C=C1/C(=O)OC[C@H]1OC(=O)/C=C\C(=O)O`, for which the IC50 is 14.8 µM with THP-1 (setting [11]) and 31.1 µM in experiment [3] (setting [12]).
With `C=C1CC[C@@H]2[C@](C)(CO)[C@H](O)CC[C@@]2(C)[C@@H]1C/C=C1/C(=O)OC[C@H]1OC(=O)CCC(=O)O`, the IC50 with U-937 [1] (setting [8]) turned out to be 5.47 µM; in experiment [2] (setting [9]) it was 10.2 µM; in the experiment on K562 (setting [10]), 25.3 µM; in the experiment on THP-1 (setting [11]), 5.84 µM; in experiment [3] (setting [12]), 8.5 µM. Further, the figures for the Activity with U-937 [4], in the experiment with U-937 [6] and in the experiment with U-937 [7] were 2.51%, 27.25% and 18.77%, respectively. Moreover, the outcome with U-937 [5] was Active.
For `C=C1CC[C@@H]2[C@](C)(CO)[C@H](O)CC[C@@]2(C)[C@@H]1CCC1C(=O)OC[C@H]1OC(=O)CCCC(=O)O` (stereo partly specified), the IC50 entry (in the experiment with U-937 [1] (u-937); in experiment [2] (nih3t3); in the experiment on K562 (k562); with THP-1 (thp-1); in experiment [3] (l132)) was “Not Active” each time.
On to `C=C1CC[C@@H]2[C@](C)(CO)[C@H](O)CC[C@@]2(C)[C@@H]1C/C=C1/C(=O)OC[C@H]1O` [ANDROGRAPHOLIDE], for which the IC50 was 12.9 µM in the experiment on U-937 [1] (setting [8]); 44.5 µM in experiment [2] (setting [9]); 41.9 µM in the experiment with K562 (setting [10]); 6.69 µM in the experiment on THP-1 (setting [11]); 53.8 µM in [3] (setting [12]).
As to `C=C1CC[C@@H]2[C@]3(C)COC(C)(C)O[C@@H]3CC[C@@]2(C)[C@@H]1C/C=C1/C(=O)OC[C@H]1OC(=O)CCCC(=O)O`, the concentration for half-maximal inhibition (IC50) with U-937 [1] (setting [8]) turned out to be 15.6 µM; in the experiment with K562 (setting [10]) it was 36.5 µM; in the experiment on THP-1 (setting [11]) it was 26.2 µM; in experiment [3] (setting [12]), 15.1 µM.
Regarding `C=C1CC[C@@H]2[C@](C)(CO)[C@H](O)CC[C@@]2(C)[C@@H]1CCC1C(=O)OC[C@H]1OC(=O)/C=C\C(=O)O` (stereo partly specified), the IC50 result (in the experiment with U-937 [1] (u-937); in [2] (nih3t3); in the experiment on K562 (k562); in the experiment on THP-1 (thp-1); in experiment [3] (l132)) was “Not Active” each time.
`C=C1CC[C@@H]2[C@]3(C)COC(C)(C)O[C@@H]3CC[C@@]2(C)[C@@H]1C/C=C1/C(=O)OC[C@H]1OC(=O)CCC(=O)O`: the IC50 with U-937 [1] (setting [8]) was 19.5 µM; in [2] (setting [9]), 36.7 µM; with K562 (setting [10]), 31.4 µM; in the experiment with THP-1 (setting [11]), 10 µM; in [3] (setting [12]) it was 21.7 µM.
As for `C=C1CC[C@@H]2[C@](C)(CO)[C@H](O)CC[C@@]2(C)[C@@H]1CCC1C(=O)OC[C@H]1OC(=O)CCC(=O)O` (stereo partly specified), in the experiment with U-937 [1] (u-937), the IC50 entry is “Not Active”.
Turning to `C=C1CC[C@@H]2[C@](C)(CO)[C@H](O)CC[C@@]2(C)[C@@H]1CCC1C(=O)OC[C@H]1OC(=O)c1ccccc1C(=O)O` (stereo partly specified), the IC50 entry (in the experiment with U-937 [1] (u-937); in experiment [2] (nih3t3); with K562 (k562); with THP-1 (thp-1); in [3] (l132)) was “Not Active” throughout.
